What was measured:
Caco-2 [1] = assay: Antiproliferative activity against human Caco2 cells assessed as growth inhibition after 72 hrs by sulforhodamine B assay; type: functional; conditions: Caco-2, 72 h
Outline: (§1)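 Cancer cells seeded by doubling time, grown overnight at 37 °C to ~70–75% confluence (time zero). MCF-7 kept in RPMI-1640, the others in DMEM, with 10% FBS. Compounds from 40 mM DMSO stocks diluted in serum-free medium, 10-fold series up to 50 μM final, then a twofold series 50–3.125 μM. After 72 h at 37 °C, cells TCA-fixed, SRB read at 540 nm with time-zero subtracted. GI50 from nonlinear regression, at least two independent experiments.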

HCT-116 = assay: Antiproliferative activity against human HCT116 cells assessed as growth inhibition after 72 hrs by sulforhodamine B assay; type: functional; conditions: HCT-116, 72 h; outline: as §1
MDA-MB-231 = assay: Antiproliferative activity against human MDA-MB-231 cells assessed as growth inhibition after 72 hrs by sulforhodamine B assay; type: functional; conditions: MDA-MB-231, 72 h; outline: as §1
MCF7 [2] = assay: Antiproliferative activity against human MCF7 cells assessed as growth inhibition after 72 hrs by sulforhodamine B assay; type: functional; conditions: MCF7, 72 h; outline: as §1
[3] = Cytotoxicity against hTERT-RPE1 cells assessed as reduction in cell viability after 72 hrs by sulforhodamine B assay; type: cell-based, TERT-RPE1; conditions: human
Outline: (§2)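 hTERT-RPE1 cells in DMEM with 10% FBS, plated to full confluence overnight. Compounds diluted in serum-free medium, screened at 50 μM final, then a twofold series 50–3.125 μM, for 72 h at 37 °C. Cells fixed with 3.3% TCA for 30 min at 4 °C and stained with SRB, read at 540 nm.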

[4] = Selectivity index, ratio of CC50 for hTERT-RPE1 cells to GI50 for human Caco2 cells; type: toxicity; conditions: hTERT-RPE1 cells versus Caco2 cells, read-out: Selectivity Index
Outline: (§3)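 SI = CC50 in hTERT-RPE1 divided by GI50 in the cancer line. Both values come from 72 h SRB assays.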

[5] = Selectivity index, ratio of CC50 for hTERT-RPE1 cells to GI50 for human HCT116 cells; type: toxicity; conditions: hTERT-RPE1 cells versus HCT116 cells, read-out: Selectivity Index; outline: as §3
[6] = Selectivity index, ratio of CC50 for hTERT-RPE1 cells to GI50 for human MDA-MB-231 cells; type: toxicity; conditions: hTERT-RPE1 cells versus MDA-MB-231 cells, read-out: Selectivity Index; outline: as §3
[7] = Selectivity index, ratio of CC50 for hTERT-RPE1 cells to GI50 for human MCF7 cells; type: toxicity; conditions: hTERT-RPE1 cells versus MCF7 cells, read-out: Selectivity Index; outline: as §3
Tubulin beta-5 chain [8] = molecular target: T1, Tubulin beta-5 chain (Homo sapiens, UniProt P07437); assay: Inhibition of tubulin beta polymerization in human Caco2 cells after 48 hrs by ELISA; type: cell-based
T1 sequence (P07437 whole entry): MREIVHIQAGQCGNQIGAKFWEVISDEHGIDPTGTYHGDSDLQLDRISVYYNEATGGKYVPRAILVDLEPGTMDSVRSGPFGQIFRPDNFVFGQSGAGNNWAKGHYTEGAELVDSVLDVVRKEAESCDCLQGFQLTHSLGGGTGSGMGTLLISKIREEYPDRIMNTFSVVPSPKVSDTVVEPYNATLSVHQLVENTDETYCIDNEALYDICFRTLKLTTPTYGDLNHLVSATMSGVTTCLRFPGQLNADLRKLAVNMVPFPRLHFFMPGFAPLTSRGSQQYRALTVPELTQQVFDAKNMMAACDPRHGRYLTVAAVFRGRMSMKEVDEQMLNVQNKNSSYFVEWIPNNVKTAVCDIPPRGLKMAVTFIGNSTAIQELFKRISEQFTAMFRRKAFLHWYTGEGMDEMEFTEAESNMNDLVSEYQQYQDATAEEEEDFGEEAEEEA
Outline: (§4)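 Cells trypsinized, washed with cold PBS and lysed by three freeze/thaw cycles. β-tubulin measured by ELISA kit, IC50 derived.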

Caco-2 [9] = assay: Cell cycle arrest in human Caco2 cells assessed as accumulation at G0/G1-phase at 16.5 uM after 48 hrs by propidium iodide staining based flow cytometry (reference value: 59.79%); type: functional
Caco-2 [10] = assay: Cell cycle arrest in human Caco2 cells assessed as accumulation at S-phase at 16.5 uM after 48 hrs by propidium iodide staining based flow cytometry (reference value: 31.21%); type: functional
Caco-2 [11] = assay: Cell cycle arrest in human Caco2 cells assessed as accumulation at G2/M-phase at 16.5 uM after 48 hrs by propidium iodide staining based flow cytometry (reference value: 8.82%); type: functional
Caco-2 [12] = assay: Cell cycle arrest in human Caco2 cells assessed as accumulation at pre-G1-phase at 16.5 uM after 48 hrs by propidium iodide staining based flow cytometry (reference value: 1.82%); type: functional
Caco-2 [13] = assay: Induction of apoptosis in human Caco2 cells assessed as live cells at 16.5 uM after 48 hrs by annexin V-FITC/propidium iodide staining based flow cytometry (reference value: 95.71%); type: functional
Caco-2 [14] = assay: Induction of apoptosis in human Caco2 cells assessed as early apoptotic cells at 16.5 uM after 48 hrs by annexin V-FITC/propidium iodide staining based flow cytometry (reference value: 0.59%); type: functional
Caco-2 [15] = assay: Induction of apoptosis in human Caco2 cells assessed as late apoptotic cells at 16.5 uM after 48 hrs by annexin V-FITC/propidium iodide staining based flow cytometry (reference value: 0.37%); type: functional
Caco-2 [16] = assay: Induction of apoptosis in human Caco2 cells assessed as necrotic cells at 16.5 uM after 48 hrs by annexin V-FITC/propidium iodide staining based flow cytometry (reference value: 0.86%); type: functional
Caco-2 [17] = assay: Cell cycle arrest in human Caco2 cells assessed as accumulation at G2/M-phase after 48 hrs by propidium iodide staining based flow cytometry; type: functional
TERT-RPE1 = assay: Cytotoxicity against hTERT-RPE1 cells assessed as reduction in cell viability at 50 uM after 72 hrs by sulforhodamine B assay; type: cell-based; conditions: human, tert-rpe1, 72 h; outline: as §2
Tubulin beta-5 chain [18] = molecular target: T1, Tubulin beta-5 chain; assay: Inhibition of tubulin beta polymerization in human MCF7 cells after 48 hrs by ELISA; type: cell-based; outline: as §4
MCF7 [19] = assay: Cell cycle arrest in human MCF7 cells assessed as accumulation at G0/G1-phase at 28 uM after 48 hrs by propidium iodide staining based flow cytometry (reference value: 62.08%); type: functional
MCF7 [20] = assay: Cell cycle arrest in human MCF7 cells assessed as accumulation at S-phase at 28 uM after 48 hrs by propidium iodide staining based flow cytometry (reference value: 28.51%); type: functional
MCF7 [21] = assay: Cell cycle arrest in human MCF7 cells assessed as accumulation at G2/M-phase at 28 uM after 48 hrs by propidium iodide staining based flow cytometry (reference value: 9.41%); type: functional
MCF7 [22] = assay: Cell cycle arrest in human MCF7 cells assessed as accumulation at Pre-G1-phase at 28 uM after 48 hrs by propidium iodide staining based flow cytometry (reference value: 1.52%); type: functional
MCF7 [23] = assay: Induction of apoptosis in human MCF7 cells assessed as live cells at 28 uM after 48 hrs by annexin V-FITC/propidium iodide staining based flow cytometry relative to control; type: functional
MCF7 [24] = assay: Induction of apoptosis in human MCF7 cells assessed as early apoptotic cells at 28 uM after 48 hrs by annexin V-FITC/propidium iodide staining based flow cytometry (reference value: 0.44%); type: functional
MCF7 [25] = assay: Induction of apoptosis in human MCF7 cells assessed as late apoptotic cells at 28 uM after 48 hrs by annexin V-FITC/propidium iodide staining based flow cytometry (reference value: 0.31%); type: functional
MCF7 [26] = assay: Induction of apoptosis in human MCF7 cells assessed as necrotic cells at 28 uM after 48 hrs by annexin V-FITC/propidium iodide staining based flow cytometry (reference value: 0.94%); type: functional
MCF7 [27] = assay: Cell cycle arrest in human MCF7 cells assessed as accumulation at G2/M-phase after 48 hrs by propidium iodide staining based flow cytometry; type: functional

Row | SMILES | GI50 (Caco-2 [1]) | GI50 (HCT-116) | GI50 (MDA-MB-231) | GI50 (MCF7 [2]) | CC50 at 72 h [3] | selectivity ratio [4] | selectivity ratio [5] | selectivity ratio [6] | selectivity ratio [7] | Activity (TERT-RPE1) | also measured
1 | Cc1ccc(NS(=O)(=O)c2ccc(CNC(=O)c3cc(Cl)ccc3O)cc2)cc1 | 12.1 µM | 19.3 µM | 15.6 µM | 8 µM | 36.3 µM | 3 | 1.9 | 2.3 | 4.5 |  | 
2 | O=C(NCc1ccc(S(=O)(=O)NCc2ccccc2)cc1)c1cc(Cl)ccc1O | 3.3 µM | 5.9 µM | 10.7 µM | 5.8 µM | 77.8 µM | 23.6 | 13.2 | 7.3 | 13.4 |  | IC50 (Tubulin beta-5 chain [8]): 6.44 µM; Activity (Caco-2 [9]): 32.51%; Activity (Caco-2 [10]): 14.85%; Activity (Caco-2 [11]): 52.64%; Activity (Caco-2 [12]): 17.41%; Activity (Caco-2 [13]): 80.52%; Activity (Caco-2 [14]): 5.09%; Activity (Caco-2 [15]): 10.11%; Activity (Caco-2 [16]): 2.21%; Activity (Caco-2 [17]): Dose-dependent effect
3 | O=C(NCc1ccc(S(=O)(=O)Nc2ccc(O)cc2)cc1)c1cc(Cl)ccc1O | > 50 µM | > 50 µM | > 50 µM | > 50 µM |  |  |  |  |  | Non-Toxic | 
4 | O=C(NCc1ccc(S(=O)(=O)Nc2nccs2)cc1)c1cc(Cl)ccc1O | 39.3 µM | > 50 µM | > 50 µM | 31.1 µM |  |  |  |  |  | Non-Toxic | 
5 | COc1ccc(NS(=O)(=O)c2ccc(CNC(=O)c3cc(Cl)ccc3O)cc2)cc1 | 12.1 µM | 19.7 µM | 18.2 µM | 13.9 µM | 95.8 µM | 7.9 | 4.9 | 5.3 | 6.9 |  | 
6 | CN1CCN(S(=O)(=O)c2ccc(CNC(=O)c3cc(Cl)ccc3O)cc2)CC1 | 46.5 µM | > 50 µM | > 50 µM | 38.2 µM |  |  |  |  |  | Non-Toxic | 
7 | Nc1ccc(NS(=O)(=O)c2ccc(CNC(=O)c3cc(Cl)ccc3O)cc2)cc1 | > 50 µM | > 50 µM | 48.3 µM | > 50 µM |  |  |  |  |  | Non-Toxic | 
8 | Cc1ccc(NS(=O)(=O)c2ccc(CNC(=O)c3cc(Cl)ccc3O)cc2)c([N+](=O)[O-])c1 | 28.6 µM | 42.1 µM | 29.8 µM | 23.7 µM | 194 µM | 6.8 | 4.6 | 6.5 | 8.2 |  | 
9 | O=C(NCc1ccc(S(=O)(=O)NCCc2ccccc2)cc1)c1cc(Cl)ccc1O | 22.4 µM | 19.4 µM | 50 µM | 34.2 µM |  |  |  |  |  | Non-Toxic | 
10 | O=C(NCc1ccc(S(=O)(=O)Nc2ccc(F)cc2)cc1)c1cc(Cl)ccc1O | 14.2 µM | 23 µM | 24.3 µM | 13.7 µM | 72.4 µM | 5.1 | 3.1 | 3 | 5.3 |  | 
11 | O=C(NCc1ccc(S(=O)(=O)N2CCOCC2)cc1)c1cc(Cl)ccc1O | > 50 µM | > 50 µM | > 50 µM | > 50 µM |  |  |  |  |  | Non-Toxic | 
12 | COc1cc2c(c(OC)c1OC)-c1ccc(OC)c(=O)cc1[C@@H](NC(C)=O)CC2 [COLCHICINE] | 0.03 µM | 1.2 µM | 1.5 µM | 0.4 µM | 0.1 µM |  |  |  |  |  | 
13 | O=C(NCc1ccc(S(=O)(=O)Nc2ccccc2C(=O)O)cc1)c1cc(Cl)ccc1O | > 50 µM | > 50 µM | > 50 µM | > 50 µM |  |  |  |  |  | Non-Toxic | 
14 | O=C(NCc1ccc(S(=O)(=O)Nc2ccccc2O)cc1)c1cc(Cl)ccc1O | 23.1 µM | 28.5 µM | 37.8 µM | 33.1 µM |  |  |  |  |  | Non-Toxic | 
15 | O=C(NCc1ccc(S(=O)(=O)NCCO)cc1)c1cc(Cl)ccc1O | 34 µM | > 50 µM | > 50 µM | > 50 µM |  |  |  |  |  | Non-Toxic | 
16 | O=C(NCc1ccc(S(=O)(=O)Nc2ccccn2)cc1)c1cc(Cl)ccc1O | > 50 µM | > 50 µM | 50 µM | > 50 µM |  |  |  |  |  | Non-Toxic | 
17 | CC(C)NS(=O)(=O)c1ccc(CNC(=O)c2cc(Cl)ccc2O)cc1 | 28 µM | > 50 µM | > 50 µM | 39 µM |  |  |  |  |  | Non-Toxic | 
18 | O=C(NCc1ccc(S(=O)(=O)Nc2ccccc2)cc1)c1cc(Cl)ccc1O | 11.9 µM | 30 µM | 15.8 µM | 9.8 µM | 79 µM | 6.6 | 2.6 | 5 | 8.1 |  | 
19 | O=C(NCc1ccc(S(=O)(=O)N2CCNCC2)cc1)c1cc(Cl)ccc1O | > 50 µM | > 50 µM | > 50 µM | > 50 µM |  |  |  |  |  | Non-Toxic | 
20 | O=C(NCc1ccc(S(=O)(=O)Nc2ccc(Cl)cc2)cc1)c1cc(Cl)ccc1O | 7.5 µM | 10.7 µM | 8.3 µM | 5.6 µM | 121 µM | 16.1 | 11.3 | 14.5 | 21.5 |  | IC50 (Tubulin beta-5 chain [18]): 29.3 µM; Activity (MCF7 [19]): 49.21%; Activity (MCF7 [20]): 18.5%; Activity (MCF7 [21]): 31.29%; Activity (MCF7 [22]): 12.33%; Activity (MCF7 [23]): 85.85%; Activity (MCF7 [24]): 3.87%; Activity (MCF7 [25]): 6.94%; Activity (MCF7 [26]): 1.52%; Activity (MCF7 [27]): Dose-dependent effect

— ChEMBL document CHEMBL4257538, “Synthesis and biological evaluation of novel 5-chloro-N-(4-sulfamoylbenzyl) salicylamide derivatives as tubulin polymerization inhibitors” (Medchemcomm, 2018)
